UPR CHOP act: apoptotic UPR (CHOP) activation | CHO-CHOP luciferase reporter, luminescence; percent of tunicamycin response over DMSO baseline | activation, % at 10 µM | hit rate 0.34% among 330,000;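 active = at 10 µM dose, activation of 40% or more, normalized to positive control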;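 note: 100% = tunicamycin at 10 µg/mL and 0% = DMSO alone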
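Test system: CHO CHOP reporter cells. Input: 500 CHO-CHOP cells per well. Medium: F12 with 10% FBS. Technique: luciferase luminescence. Measure: percent activation relative to tunicamycin control. Dosing: 10 µM compound, 0.5% DMSO. Timing: 16-18 h cell attachment, then 6 h compound exposure, 37 °C.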
CHOP inh: inhibitors of CHOP induction in ER stress response. CHO-K1 CHOP-promoter luciferase, tunicamycin-induced, 15-18 h. inhibition, % at 10 µM. hit rate 3.8% among 220,000;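 active = compounds that reduced the stress-induced luciferase reporter signal by more than about 70% of percent inhibition, limit read from the data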;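 note: 0% = tunicamycin plus vehicle and 100% = wells without tunicamycin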
A1 inh: inhibitors of the anti-apoptotic protein A1, read as caspase activation. caspase activation, % (no concentration beside the values). hit rate 0.066% among 330,000. MEF A1-2A-BIM cells, Caspase-Glo 3/7 luminescence, 3 h; percent of clofoctol response, vehicle zero. AID 2462;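 active = over half of replicate activation scores above 10%, or exactly half above 10 with the replicate mean above 10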
XBP1 UPR activ: activators of adaptive arm of unfolded protein response (XBP1); CHO-XBP1 luciferase reporter, IRE1-XBP1 UPR activation, luminescence; percent of tunicamycin response, DMSO as zero; activation, % at 20 µM; hit rate 0.33% among 330,000;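 active = versus positive control, 20 µM dose yields 30% or more activation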;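 note: 100% = tunicamycin at 10 µg/mL and 0% = DMSO only wells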
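Material: CHO-XBP1 cells stably carrying IRE1-XBP1-driven luciferase reporter | Medium: F12 with 10% serum | Compound dosing: 20 µM single concentration, DMSO 1% | Incubation: Overnight seeding at 37 °C, 6 h compound treatment at 37 °C | Detection: Steady-Glo luminescence read | Read-out basis: % activation of reporter signal versus tunicamycin and DMSO controls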
Active calls of the source: *; nt = not tested or not shown. Only a selection was taken, and hits are over-represented in it overall.

SMILES	UPR CHOP act	CHOP inh	A1 inh	XBP1 UPR activ
Clc1ccccc1C1CC(c2ccccc2)Nc2ncnn21 (stereo not drawn)	-0.7	92.2*	-0.1	-1.2
O=[N+]([O-])c1ccc(-c2ccc(/C=N/c3c(-c4ccco4)nc4ccccn34)o2)c(Cl)c1	nt	79.0*	nt	nt
Cc1nc(Nc2ccc(C(=O)O)cc2)sc1-c1ccccc1	-7.0	44.8	-14.8	-5.4
CCc1ccccc1N1CCN(S(=O)(=O)c2ccc(F)c(C)c2)CC1	-1.8	74.2*	0.7	-1.5
CC12CC(NC(=O)N1c1cccc(C(=O)N3CCN(c4ccccc4F)CC3)c1)c1ccccc1O2 (stereo not drawn)	-2.8	18.6	-0.2	-1.5
COc1ccccc1Cc1nc(-c2ccc(Br)o2)no1	5.1	35.3	-0.2	1.0
c1ccc(CCC2CCCCN2Cc2nc(-c3ccc4c(c3)OCO4)no2)nc1 (stereo not drawn)	1.6	16.0	-0.5	1.3
COc1cccc2cc(C(=O)C3=C(O)C(=O)N(CCN(C)C)C3c3ccc(F)cc3)oc12 (stereo not drawn)	2.1	26.8	0.7	-0.3
Cc1cc(C)c([N+](=O)[O-])cc1-c1ccc(/C=N/c2c(-c3ccco3)nc3ccccn23)o1	2.0	-19.2	-2.7	3.2
O=C(COc1ccc2ccccc2c1Br)N1CCN(c2ccccn2)CC1	-0.3	39.1	-0.1	0.7
COC(=O)c1c(NC(=O)Cc2ccccc2)sc2c1CC(C)(C)NC2(C)C	-0.4	nt	0.7	5.0
O=C(O)CCCn1c(=S)[nH]c2c(sc3ccc([N+](=O)[O-])cc32)c1=O	-1.9	-3.5	-0.1	-4.8
O=C(O)c1ccc(N/N=C/c2ccc3c(c2)OCO3)cc1	-9.2	93.5*	-5.9	-10.1
Cc1cccc(-c2nnc(NC(=O)c3ccc(Cl)cc3)o2)c1	0.8	79.5*	-0.8	2.7
C/C=C\C=C\C(=O)Nc1cccc(C2=NOC3(C2)C[C@@H](C(N)=O)N(C(=O)C(c2ccccc2)c2ccccc2)C3)c1 (stereo partly drawn)	-0.4	10.5	-0.7	1.5
CCCC1CCC(c2nc(-c3cccnc3)no2)CC1 (stereo not drawn)	4.6	89.3*	-0.8	5.5
CCOCCCn1c(-c2ccc(Cl)cc2)n[nH]c1=S	0.2	-1.4	0.8	-1.2
O=C(CSc1cccc(C(F)(F)F)c1)Nc1ccc(Cl)cc1Cl	-0.9	83.0*	-0.8	-0.1
CN1CCC2(CC1)Nc1nc(SCc3ccc(Cl)cc3)nn1C1=C2CN(C)CC1	-1.0	-14.7	-0.2	0.2
Cc1ccc(S(=O)(=O)NCC(C)n2nc(C)cc2C)cc1 (stereo not drawn)	1.3	nt	0.8	-0.4
COC(=O)c1ccc(C(=O)NC(=S)Nc2nc3c(s2)CC(C)CC3)cc1 (stereo not drawn)	0.4	32.1	-0.8	-0.4
CNc1oc(-c2ccc(Cl)cc2)nc1P(=O)(c1ccccc1)c1ccccc1	-0.2	71.0*	1.1	0.1
Cc1noc(C)c1COC(=O)c1cccc(N(C)C)c1	0.8	4.8	-0.3	-6.3
Cc1onc(-c2c(Cl)cccc2Cl)c1C(=O)N1CCN(Cc2ccccc2)CC1	-0.3	nt	0.1	-8.0
COc1cc2c(cc1OC)C(c1ccc(-c3cc(Cl)ccc3Cl)o1)=NCC2	-1.1	84.6*	1.1	4.2
SMILES	UPR CHOP act	CHOP inh	A1 inh	XBP1 UPR activ
COc1ccccc1/C=N/NC(=O)C(NC(=O)c1ccccc1)=C(C)C	3.0	12.1	-0.4	-0.8
CCOc1ccc(/C=N/Nc2ccccn2)cc1OC	6.3	-2.2	-3.7	3.4
Cc1cc(C(=O)COC(=O)c2cccnc2Cl)c(C)n1CC1CCCO1 (stereo not drawn)	-8.5	79.8*	-8.2	-13.9
Cc1ccccc1-c1cc(-c2ccccc2O)n[nH]1	4.9	79.5*	0.0	0.7
CCc1nc2c(s1)CCc1onc(-c3ccc(Cl)cc3)c1-2	-1.4	nt	0.0	-1.5
CC(=O)NC1CC2CCCC(C1)N2S(=O)(=O)c1ccccc1 (stereo not drawn)	0.1	9.9	0.7	0.0
O=C(CSc1nc2cc3ccccc3cc2[nH]1)Nc1ccc(F)cc1	2.2	81.1*	0.9	4.4
CCOC(=O)C(=CNc1ccc2c(c1)nnn2-c1ccc(Cl)cc1)C(=O)OCC	4.3	78.8*	0.6	-1.5
CC(=O)c1ccc(N2CCN(c3ncc(C(F)(F)F)cc3Cl)CC2)cc1	1.9	79.2*	0.3	-0.9
COCCn1nnnc1C(c1cc2cc(C)cc(C)c2[nH]c1=O)N1CCN(c2ccccc2F)CC1 (stereo not drawn)	0.3	45.7	-1.2	1.6
CC1CCC(NC(=O)c2ccc(/C=C3\Oc4ccccc4N(C)C3=O)cc2)CC1 (stereo not drawn)	nt	90.7*	nt	nt
O=C(COc1ccc(-c2ccccc2)cc1)N/N=C/c1cc(O)ccc1Br	2.3	81.5*	-1.1	-5.4
COc1cc(NC(=O)c2ccccc2)c(OC)cc1NC(=O)Cc1ccc(Br)cc1	-0.4	nt	11.8*	-0.7
COc1ccc(/C=C2\SC(=O)N(CC(=O)NNC(=O)c3ccccc3O)C2=O)cc1	0.8	78.3*	0.0	-1.0
CCCOc1ccc(NC(=O)CC2C(=O)N(CC)C(=S)N2CCCN2CCN(Cc3ccccc3)CC2)cc1 (stereo not drawn)	2.4	92.3*	0.0	3.9
CCNC(=S)N/N=C/c1cn(Cc2ccccc2F)c2ccccc12	0.6	77.1*	0.1	2.8
Cc1nn(Cc2c(F)c(F)c(F)c(F)c2F)c(C)c1NC(=O)c1ccc(COc2ccc(Cl)cc2Cl)o1	4.2	70.2*	0.4	1.0
COc1cc2c(cc1OC)CN(C(=O)CSc1nc(C)cc(C)c1C#N)CC2	-3.4	22.5	0.2	2.7
Cc1ccc(S(=O)(=O)N2CCC(C(=O)NCCc3ccccn3)CC2)cc1	-1.2	-2.3	-0.4	-1.3
O=C(NCc1ccco1)c1ccc(N2CCOCC2)c([N+](=O)[O-])c1	-1.2	-13.0	0.1	-0.6
CCC1CCCCN1S(=O)(=O)c1ccc(NC(=O)c2nc(S(C)(=O)=O)ncc2Cl)cc1 (stereo not drawn)	-11.2	nt	10.6*	-8.5
COc1cc(C(=O)Oc2cc(C)cc(C)c2)cc(OC)c1OC	-1.4	53.5	0.6	-4.1
CCOc1ccc(NC(=O)CC2C(=O)N(CC)C(=S)N2CCN2CCOCC2)cc1 (stereo not drawn)	0.4	6.3	-0.1	0.4
CCCCC(=O)NC(=S)NNC(=O)CC#N	0.2	1.6	0.2	-1.4
CC(=O)n1cc([C@H]2C=C(C(=O)N3CCN(Cc4ccc5c(c4)OCO5)CC3)O[C@@H](OCc3ccc(CO)cc3)C2)c2ccccc21	4.7	50.6	-0.4	0.9
CCOc1ccc(NS(=O)(=O)c2ccc(NS(=O)(=O)c3ccc(SC)cc3)cc2)cc1	-0.9	94.9*	0.2	-1.4
C=CCn1c(=NC(=O)c2ccc(S(=O)(=O)N3CCc4ccccc4C3)cc2)sc2cc(S(N)(=O)=O)ccc21	2.6	76.6*	-0.7	-1.8
Cc1cccc(/C=C2/SC(=O)N(Cc3ccccc3)C2=O)n1	4.0	92.9*	0.8	-0.2
Cc1ccccc1OCc1nc(-c2ccc(Br)o2)no1	4.1	83.7*	-0.7	6.2
C=CCNCc1ccccc1[N+](=O)[O-]	-0.2	nt	-0.2	-2.3
